Experimental data reported in ChEMBL document CHEMBL3588805, “Characterization and Biological Activities of Ocellatin Peptides from the Skin Secretion of the Frog Leptodactylus pustulatus” (J Nat Prod, 2015).
Converted amounts (≈) assume the structure as drawn. The source made the active and inactive calls. No cut-off for these calls is given here. Where a SMILES comes first, the peptide text is derived from it.

Assays:
[1] = Toxicity in human RBC assessed as induction of hemolysis at 800 ug/mL incubated for 1 hr at 37 degC; assay type: cell-based, Erythrocyte; settings: human red blood cells (RBC), read-out: Activity
Procedure, shortened: (§1)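 Human RBCs collected in EDTA (1.8 mg/mL), washed three times, resuspended in 0.85% saline, mixed with an equal volume of peptide solution (100–800 μg/mL). 1 h at 37 °C, centrifuged at 10000g for 1 min, supernatant absorbance read at 550 nm. Saline and 0.1% (v/v) Triton X as 0 and 100% controls. % hemolysis = (A peptide − A saline)/(A Triton − A saline) × 100.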

[2] = Toxicity in human RBC assessed as induction of hemolysis at antibacterial MIC (Escherichia coli ATCC 25922) incubated for 1 hr at 37 degC; assay type: cell-based, Erythrocyte; settings: human red blood cells (RBC), read-out: Activity; procedure, shortened: as §1
Klebsiella pneumoniae = experiment: Antibacterial activity against Klebsiella pneumoniae ATCC 700603 assessed as inhibition of visible bacterial growth incubated at 37 degC for 24 hrs by CLSI protocol based method; assay type: functional; settings: ATCC 700603, 24 h
Procedure, shortened: (§2)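 Broth microdilution per CLSI 2012. Strains grown at 37 °C in Mueller-Hinton broth to log phase (1 × 10^8 CFU/mL). Peptide 2-fold serial dilutions, 6.25–800 μg/mL, in Mueller-Hinton broth; final inoculum 5 × 10^5 CFU/mL per well. Aerobic incubation 24 h at 37 °C. MIC is the lowest concentration with no visible growth (A600 < 0.05). Meropenem control for Gram-negatives, oxacillin for S. aureus. Triplicate, two independent experiments.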

[3] = Cytotoxicity against mouse NIH/3T3 cells at antibacterial MIC (Escherichia coli ATCC 25922) assessed as reduction in cell index incubated for 60 hrs; assay type: cell-based; settings: nih3t3, 60 h
Staphylococcus aureus = experiment: Antibacterial activity against Staphylococcus aureus […] assessed as inhibition of visible bacterial growth incubated at 37 degC for 24 hrs by CLSI protocol based method; assay type: functional; procedure, shortened: as §2
Salmonella enterica = experiment: Antibacterial activity against Salmonella choleraesuis ATCC 14028 assessed as inhibition of visible bacterial growth incubated at 37 degC for 24 hrs by CLSI protocol based method; assay type: functional; settings: ATCC 14028, 24 h
Procedure, shortened: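 Strain grown at 37 °C in Mueller-Hinton broth to log phase (1 × 10^8 CFU/mL). Broth microdilution per CLSI (2012) with 2-fold peptide dilutions in Mueller-Hinton broth, 6.25–800 μg/mL, final inoculum 5 × 10^5 CFU/mL. Incubated 24 h, 37 °C, aerobic. MIC is the lowest concentration giving absorbance below 0.05 at 600 nm. Meropenem control. Triplicate, two independent experiments.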

Escherichia coli [4] = experiment: Antibacterial activity against Escherichia coli ATCC 25922 assessed as inhibition of visible bacterial growth incubated at 37 degC for 24 hrs by CLSI protocol based method; assay type: functional; settings: ATCC 25922, 24 h; procedure, shortened: as §2
Escherichia coli [5] = experiment: Induction of morphological changes in Escherichia coli ATCC 25922 assessed as reduction in number of pili at 190 uM incubated for 24 hrs by atomic force microscopy; assay type: functional, organism-based
Escherichia coli [6] = experiment: Induction of morphological changes in Escherichia coli ATCC 25922 assessed as cell cytoplasmic content release at 190 uM incubated for 24 hrs by atomic force microscopy; assay type: functional, organism-based
Escherichia coli [7] = experiment: Induction of morphological changes in Escherichia coli ATCC 25922 assessed as cell shape changes release at 190 uM incubated for 24 hrs by atomic force microscopy; assay type: functional, organism-based
Escherichia coli [8] = experiment: Induction of cell envelope morphological changes in Escherichia coli ATCC 25922 at 190 uM incubated for 24 hrs by atomic force microscopy; assay type: functional, organism-based
Escherichia coli [9] = experiment: Induction of morphological changes in Escherichia coli ATCC 25922 assessed as cell structural perturbation at 190 uM incubated for 24 hrs by atomic force microscopy; assay type: functional, organism-based

Row | Structure (SMILES) | hemolysis at 1 h, 800 ug/mL [1] [%] | hemolysis at 1 h [2] [%] | MIC (Klebsiella pneumoniae) [µM] | Activity [3] | MIC (Staphylococcus aureus) [µM] | MIC (Salmonella enterica) [µM] | MIC (Escherichia coli [4]) [µM] | Activity (Escherichia coli [5]) | Activity (Escherichia coli [6]) | Activity (Escherichia coli [7]) | Activity (Escherichia coli [8]) | Activity (Escherichia coli [9])
1 | CC[C@H](C)[C@H](NC(=O)[C@H](CCCCN)NC(=O)CNC(=O)[C@H](CCSC)NC(=O)[C@H](C)NC(=O)[C@H](Cc1cnc[nH]1)NC(=O)[C@H](C)NC(=O)[C@@H](NC(=O)[C@H](CC(C)C)NC(=O)[C@H](CCC(N)=O)NC(=O)[C@H](CCCCN)NC(=O)CNC(=O)[C@H](C)NC(=O)CNC(=O)[C@H](CCCCN)NC(=O)[C@@H](NC(=O)[C@@H](NC(=O)[C@H](CC(=O)O)NC(=O)[C@H](Cc1ccccc1)NC(=O)[C@@H](NC(=O)CN)C(C)C)[C@@H](C)CC)[C@@H](C)CC)[C@@H](C)CC)C(=O)N[C@@H](C)C(=O)N[C@@H](CCC(=O)O)C(=O)N[C@@H](CCCCN)C(=O)N[C@H](C(N)=O)C(C)C (H-GVFDIIKGAGKQLIAHAMGKIAEKV-NH2) | 4.29 | 0.19 | 310 (≈ 804 µg/mL) | Non-toxic | > 310 | 310 (≈ 804 µg/mL) | 80 (≈ 208 µg/mL) |  |  |  |  | 
2 | CC[C@H](C)[C@H](NC(=O)[C@H](CCCCN)NC(=O)CNC(=O)[C@@H](NC(=O)[C@H](C)NC(=O)[C@H](Cc1cnc[nH]1)NC(=O)[C@H](C)NC(=O)[C@@H](NC(=O)[C@H](CC(C)C)NC(=O)[C@H](CCC(N)=O)NC(=O)[C@H](CCCCN)NC(=O)CNC(=O)[C@H](C)NC(=O)[C@H](CC(=O)O)NC(=O)[C@H](CCCCN)NC(=O)[C@@H](NC(=O)[C@@H](NC(=O)[C@H](CC(=O)O)NC(=O)[C@H](Cc1ccccc1)NC(=O)[C@@H](NC(=O)CN)C(C)C)[C@@H](C)CC)[C@@H](C)CC)C(C)C)[C@@H](C)O)C(=O)N[C@@H](C)C(=O)N[C@@H](CCC(=O)O)C(=O)N[C@@H](CCCCN)C(=O)N[C@H](C(N)=O)C(C)C (H-GVFDIIKDAGKQLVAHATGKIAEKV-NH2) | 0 | 0 | > 310 | Non-toxic | > 310 | > 310 | > 310 |  |  |  |  | 
3 | CC[C@H](C)[C@H](NC(=O)[C@H](CCCCN)NC(=O)CNC(=O)[C@H](CCSC)NC(=O)[C@H](C)NC(=O)[C@H](Cc1cnc[nH]1)NC(=O)[C@H](C)NC(=O)[C@@H](NC(=O)[C@H](CC(C)C)NC(=O)[C@H](CCC(N)=O)NC(=O)[C@H](CCCCN)NC(=O)CNC(=O)[C@H](C)NC(=O)[C@H](CC(=O)O)NC(=O)[C@H](CCCCN)NC(=O)[C@@H](NC(=O)[C@@H](NC(=O)[C@H](CC(=O)O)NC(=O)[C@H](Cc1ccccc1)NC(=O)[C@@H](NC(=O)CN)C(C)C)[C@@H](C)CC)[C@@H](C)CC)C(C)C)C(=O)N[C@@H](C)C(=O)N[C@@H](CCC(=O)O)C(=O)N[C@@H](CCCCN)C(=O)N[C@H](C(N)=O)C(C)C (H-GVFDIIKDAGKQLVAHAMGKIAEKV-NH2) | 1.98 | 1.98 | > 300 | Non-toxic | > 300 | > 300 | 300 (≈ 791 µg/mL) |  |  |  |  | 
4 | CC[C@H](C)[C@H](NC(=O)[C@H](CCCCN)NC(=O)CNC(=O)[C@H](CCSC)NC(=O)[C@H](C)NC(=O)[C@H](Cc1cnc[nH]1)NC(=O)[C@H](C)NC(=O)[C@@H](NC(=O)[C@H](CC(C)C)NC(=O)[C@H](CCC(N)=O)NC(=O)[C@H](CCCNC(=N)N)NC(=O)CNC(=O)[C@H](C)NC(=O)[C@H](CC(=O)O)NC(=O)[C@H](CCCCN)NC(=O)[C@@H](NC(=O)[C@@H](NC(=O)[C@H](CC(=O)O)NC(=O)[C@H](Cc1ccccc1)NC(=O)[C@@H](NC(=O)CN)C(C)C)[C@@H](C)CC)[C@@H](C)CC)C(C)C)C(=O)N[C@@H](C)C(=O)N[C@@H](CCC(=O)O)C(=O)N[C@@H](CCCCN)C(=O)N[C@H](C(N)=O)C(C)C (H-GVFDIIKDAGRQLVAHAMGKIAEKV-NH2) | 4.05 | 4.05 | > 300 | Non-toxic | > 300 | > 300 | 300 (≈ 800 µg/mL) |  |  |  |  | 
5 | CC[C@H](C)[C@H](NC(=O)[C@H](CCCCN)NC(=O)CNC(=O)[C@H](CCSC)NC(=O)[C@H](C)NC(=O)[C@H](CCCNC(=N)N)NC(=O)[C@H](C)NC(=O)[C@@H](NC(=O)[C@H](CC(C)C)NC(=O)[C@H](CCC(N)=O)NC(=O)[C@H](CCCCN)NC(=O)CNC(=O)[C@H](C)NC(=O)CNC(=O)[C@H](CCCCN)NC(=O)[C@@H](NC(=O)[C@@H](NC(=O)[C@H](CC(=O)O)NC(=O)[C@H](Cc1ccccc1)NC(=O)[C@@H](NC(=O)CN)C(C)C)[C@@H](C)CC)[C@@H](C)CC)[C@@H](C)CC)C(=O)N[C@@H](C)C(=O)N[C@@H](CCC(=O)O)C(=O)N[C@@H](CCCCN)C(=O)N[C@H](C(=O)NCC(=O)N[C@@H](CC(C)C)C(=O)N[C@@H](CC(N)=O)C(=O)N[C@@H](CCCCN)C(=O)N[C@@H](CC(=O)O)C(=O)NCC(=O)N[C@@H](CC(N)=O)C(=O)O)C(C)C (H-GVFDIIKGAGKQLIARAMGKIAEKVGLNKDGN-OH) | 8.09 | 0 | 240 (≈ 795 µg/mL) | Non-toxic | 240 (≈ 795 µg/mL) | 240 (≈ 795 µg/mL) | 60 (≈ 199 µg/mL) |  |  |  |  | 
6 | CC[C@H](C)[C@H](NC(=O)[C@H](C)NC(=O)[C@H](Cc1cnc[nH]1)NC(=O)[C@H](C)NC(=O)[C@@H](NC(=O)[C@H](CC(C)C)NC(=O)[C@H](CC(=O)O)NC(=O)[C@H](CCCCN)NC(=O)CNC(=O)[C@H](C)NC(=O)CNC(=O)[C@H](CCCCN)NC(=O)[C@@H](NC(=O)[C@@H](NC(=O)[C@H](CC(=O)O)NC(=O)[C@@H](NC(=O)[C@@H](NC(=O)CN)C(C)C)[C@@H](C)CC)[C@@H](C)CC)[C@@H](C)CC)[C@@H](C)CC)C(=O)NCC(=O)N[C@@H](CCCCN)C(=O)N[C@@H](CC(C)C)C(=O)N[C@@H](C)C(=O)N[C@@H](CCC(=O)O)C(=O)N[C@@H](CCCCN)C(=O)N[C@H](C(N)=O)C(C)C (H-GVIDIIKGAGKDLIAHAIGKLAEKV-NH2) | 0.69 | 0.69 | > 320 | Non-toxic | > 320 | > 320 | 320 (≈ 809 µg/mL) |  |  |  |  | 
7 | CC[C@H](C)[C@H](NC(=O)[C@H](CC(C)C)NC(=O)[C@H](CCC(N)=O)NC(=O)[C@H](CCCCN)NC(=O)CNC(=O)[C@H](C)NC(=O)CNC(=O)[C@H](CCCCN)NC(=O)[C@@H](NC(=O)[C@@H](NC(=O)[C@H](CC(=O)O)NC(=O)[C@H](Cc1ccccc1)NC(=O)[C@@H](NC(=O)CN)C(C)C)[C@@H](C)CC)[C@@H](C)CC)C(=O)N[C@@H](C)C(=O)N[C@@H](Cc1cnc[nH]1)C(=O)N[C@@H](C)C(=O)N[C@@H](CCSC)C(=O)N[C@@H](CCC(=O)O)C(=O)N[C@@H](CCCCN)C(=O)N[C@H](C(=O)N[C@@H](C)C(=O)N[C@@H](CCC(=O)O)C(=O)N[C@@H](CCCCN)C(=O)N[C@H](C(=O)NCC(=O)N[C@@H](CC(C)C)C(=O)N[C@@H](CC(N)=O)C(=O)N[C@@H](CCCCN)C(=O)N[C@@H](CC(=O)O)C(=O)NCC(=O)N[C@@H](CC(N)=O)C(=O)O)C(C)C)[C@@H](C)CC (H-GVFDIIKGAGKQLIAHAMEKIAEKVGLNKDGN-OH) | 0.69 | 0 | > 240 | Non-toxic | > 240 | > 240 | 120 (≈ 404 µg/mL) |  |  |  |  | 
8 | CC[C@H](C)[C@H](NC(=O)[C@H](CCCCN)NC(=O)CNC(=O)[C@H](CCSC)NC(=O)[C@H](C)NC(=O)[C@H](Cc1cnc[nH]1)NC(=O)[C@H](C)NC(=O)[C@@H](NC(=O)[C@H](CC(C)C)NC(=O)[C@H](CCC(N)=O)NC(=O)[C@H](CCCCN)NC(=O)CNC(=O)[C@H](C)NC(=O)CNC(=O)[C@H](CCCCN)NC(=O)[C@@H](NC(=O)[C@@H](NC(=O)[C@H](CC(=O)O)NC(=O)[C@H](Cc1ccccc1)NC(=O)[C@@H](NC(=O)CN)C(C)C)[C@@H](C)CC)[C@@H](C)CC)[C@@H](C)CC)C(=O)N[C@@H](C)C(=O)N[C@@H](CCC(=O)O)C(=O)N[C@@H](CCCCN)C(=O)N[C@H](C(=O)NCC(=O)N[C@@H](CC(C)C)C(=O)N[C@@H](CC(N)=O)C(=O)N[C@@H](CCCCN)C(=O)N[C@@H](CC(=O)O)C(=O)NCC(=O)N[C@@H](CC(N)=O)C(=O)O)C(C)C (H-GVFDIIKGAGKQLIAHAMGKIAEKVGLNKDGN-OH) | 13.7 | 0.06 | > 240 | Non-toxic | 240 (≈ 791 µg/mL) | 240 (≈ 791 µg/mL) | 60 (≈ 198 µg/mL) | Active | Active | Active | Active | Active
